Screens (PubChem BioAssay)
KCNK3 inh = human KCNK3 channel inhibition, primary screen | AID 602410 | CHO-KCNK3 thallium flux, FluxOR fluorescence; active compounds read low | actives 0.84% (n = 340,000) | B-score at 10 µM | O14649;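 active = B-score under library mean minus 4 SD, starting fluorescence ratio at most library mean plus 5 SD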;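 also: more negative B-score means stronger inhibition of thallium flux through KCNK3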
hERG rescue = compounds protecting human hERG from proarrhythmic drug block; Q12809; CHO-hERG, FluxOR thallium flux, dofetilide IC70 present; activation (rescue from dofetilide block), less the hit threshold, % at 10 µM; actives 0.51% (n = 310,000); AID 1511;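 active = activation above the mean of controls blocked by dofetilide plus 5 SD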;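 also: thallium influx through hERG after potassium depolarization seen as dye fluorescence rise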
KCNQ1 block = inhibitors of human KCNQ1 potassium channel; actives 1.3% (n = 310,000); B-score at 10 µM; CHO-K1 KCNQ1, FluxOR thallium flux fluorescence; active compounds read high;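 active = compounds whose thallium flux B-score, printed positive for inhibition, exceeds three library SD while starting fluorescence stays within three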;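 also: channel opened by potassium depolarization with thallium stimulus after 20 min compound exposure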
Kir21 block = blocks the mouse Kir2.1 inward-rectifier potassium channel. P35561. HEK293-Kir2.1, FluxOR thallium flux fluorescence; active compounds read low. B-score at 10 µM. actives 0.85% (n = 310,000). AID 1672;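 active = fluorescence ratio B-score at or below minus 3 SD of library scores, with starting-brightness B-score within 2 SD, cut at about -4.2 in these data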;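 also: channel flux triggered by added potassium and thallium sulfate stimulus; B-score of peak minus minimum fluorescence over baseline after thallium stimulus; more negative B-score means stronger Kir2.1 block with less thallium influx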
Target sequence (P35561 whole entry, looked up): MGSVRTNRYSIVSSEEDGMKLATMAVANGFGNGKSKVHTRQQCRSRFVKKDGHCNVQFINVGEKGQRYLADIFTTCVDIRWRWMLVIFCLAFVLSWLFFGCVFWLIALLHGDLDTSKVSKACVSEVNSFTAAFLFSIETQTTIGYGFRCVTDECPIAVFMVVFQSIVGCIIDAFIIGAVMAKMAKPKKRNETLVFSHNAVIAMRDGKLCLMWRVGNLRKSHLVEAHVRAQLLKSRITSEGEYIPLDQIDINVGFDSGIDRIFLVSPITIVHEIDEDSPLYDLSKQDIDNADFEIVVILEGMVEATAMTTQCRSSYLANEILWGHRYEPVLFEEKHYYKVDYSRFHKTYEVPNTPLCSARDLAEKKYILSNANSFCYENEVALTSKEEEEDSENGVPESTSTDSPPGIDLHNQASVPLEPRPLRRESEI
KCNQ1 pot = potentiators or activators of human KCNQ1 potassium channel; P51787; CHO-K1 KCNQ1, thallium flux FluxOR fluorescence; active compounds read high; B-score at 10 µM; actives 0.35% (n = 310,000); AID 2648;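 active = fluorescence ratio B-score, a plate-corrected score, at least three library SD, with initial intensity B-score within 5 SD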
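Medium – assay buffer, equal DMSO in all wells · Material – CHO-K1 cell line with stable KCNQ1 potassium channel expression · Signal – kinetic FluxOR thallium fluorescence, 10-s 1-Hz baseline, 110-s post-stimulus read · Compound – single concentration per compound, DMSO matched to controls · Schedule – 37 °C overnight plating, 90-min dark dye load, 20-min compound pretreatment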
KCNK9 block = human KCNK9 channel inhibition; Q9NPC2; HEK293 KCNK9, FluxOR thallium flux fluorescence; active compounds read low; B-score at 10 µM; actives 1.2% (n = 310,000);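 active = ratio B-score over 3 SD below the library mean, with starting fluorescence within 5 SD of its mean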;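 also: negative B-score means less thallium flux so channel inhibition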
Target sequence (Q9NPC2 whole entry, looked up): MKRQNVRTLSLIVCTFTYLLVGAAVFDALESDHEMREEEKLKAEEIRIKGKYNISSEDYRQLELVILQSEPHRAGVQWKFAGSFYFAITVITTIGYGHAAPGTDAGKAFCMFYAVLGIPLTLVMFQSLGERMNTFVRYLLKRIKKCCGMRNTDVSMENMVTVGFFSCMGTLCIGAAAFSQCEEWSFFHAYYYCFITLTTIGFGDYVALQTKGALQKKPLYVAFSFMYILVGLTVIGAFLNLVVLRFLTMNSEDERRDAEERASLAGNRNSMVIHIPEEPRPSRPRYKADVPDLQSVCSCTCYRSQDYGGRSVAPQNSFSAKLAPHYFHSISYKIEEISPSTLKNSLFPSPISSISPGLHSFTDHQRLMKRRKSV
KCNQ1 inh valid = confirmation of human KCNQ1 potassium channel inhibitors; KCNQ1 cell line, FluxOR thallium flux fluorescence; shares compounds with KCNQ1 block; AID 588353; inhibition, % at 10 µM; actives 93% (n = 1,600);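 active = primary screen active, with duplicate mean exceeding buffer control mean plus 3 SD of buffer wells, cut at about 28% in these data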;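 also: 0% = buffer control ratio and 100% = XE991 inhibitor control ratio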
CHO Tl flux = activity in parental CHO cells lacking KCNQ1; shares compounds with KCNQ1 block; parental CHO-K1, FluxOR thallium flux fluorescence ratio; active compounds read low; zero means no signal rise above baseline; fluorescence ratio (Tl flux) at 10 µM; actives 21% (n = 1,600);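 active = mean of duplicate thallium-flux fluorescence ratios in parental host cells more than 5 SD below the buffer control mean, cut at about 0.38 in these data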;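 also: ratio is peak minus minimum fluorescence divided by baseline fluorescence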
KCNQ1 APC inh = blocks human KCNQ1 current in automated patch clamp; shares compounds with KCNQ1 block; KCNQ1-CHO cells; calls only at 10 µM; actives 20% (n = 490); AID 624120;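 active = KCNQ1 current drop exceeding 3 SD of negative control wells, seen in both duplicate runs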;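 also: steady state current during a 2 s step from -80 to +40 mV; negative values mean current inhibition and positive values mean potentiation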
KCNQ2 spec = KCNQ1 inhibitor that also blocks rat KCNQ2 channel; shares compounds with KCNQ1 block; KCNQ2 cells, FluxOR thallium flux fluorescence; inhibition, % at 10 µM; actives 71% (n = 1,600); AID 651746;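 active = mean percent inhibition of the KCNQ2 thallium signal more than 5 SD above the buffer-only control wells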;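 also: KCNQ2 expressed in CHO cells; 0% = buffer control wells and 100% = XE-991 inhibitor control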
KCNQ1 KCNE1 spec = selectivity of KCNQ1 inhibitors: inhibition of human KCNQ1/KCNE1 channel; shares compounds with KCNQ1 block; KCNQ1/KCNE1 cells, FluxOR thallium flux fluorescence; inhibition, % at 10 µM; actives 77% (n = 1,600); AID 652147;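 active = mean percent inhibition of duplicate wells above the buffer-only control mean plus 3 SD of those controls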;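 also: 0% = buffer only wells and 100% = XE-991 inhibitor control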
KCNK9 inh conf = human KCNK9 inhibitor confirmation. shares compounds with KCNK9 block. HEK293 KCNK9 cells, FluxOR thallium flux fluorescence. inhibition, % at 10 µM. actives 43% (n = 4,900);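 active = thallium signal inhibited by more than 5 SD of the compound-free buffer control wells, on both duplicate plates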;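 also: 0% = assay buffer control wells without compound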
Kir21 sel = selectivity of KCNK9 modulators against mouse Kir2.1; actives 4% (n = 4,900); inhibition, % at 10 µM; Kir2.1 cells, FluxOR thallium flux fluorescence; shares compounds with KCNK9 block;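 active = thallium signal drop more than 5 SD beyond the mean of the no-compound control wells, seen in both duplicate plates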;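 also: signal is fluorescence rise after thallium addition divided by baseline fluorescence; plate controls were assay buffer only for no effect and full block by chlorpromazine control for full effect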
KCNK9 uninduced = non-induced cell nonspecific activity of KCNK9 modulators. shares compounds with KCNK9 block. non-induced KCNK9-HEK293, FluxOR thallium flux. inhibition, % at 10 µM. actives 40% (n = 4,900);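 active = thallium signal drop beyond 5 SD of the untreated control mean, on both duplicate plates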;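 also: plate controls were buffer only IC0 wells for no effect and SID17386958 at its maximal inhibitory level for full effect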
KCNK3 confirm = confirmation of human KCNK3 two-pore domain potassium channel inhibitors. CHO-KCNK3 thallium flux, FluxOR fluorescence; 0% buffer, 100% carvedilol maximal block. shares compounds with KCNK3 inh. actives 99% (n = 2,400). ratio percent of control, % at 10 µM;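 active = ratio percent of control, averaged over triplicates, above buffer control mean plus 5 SD, cut at about 64% in these data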;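 also: ratio is the fluorescence rise from min to max over baseline after thallium stimulus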
KCNK3 uninduced = counter-screen for KCNK3 inhibitors: effect in non-induced cells. shares compounds with KCNK3 inh. non-induced KCNK3 parental cells, FluxOR thallium flux; active compounds read low. thallium flux ratio (lower = more inhibition) at 10 µM. actives 40% (n = 2,400). AID 651747;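 active = thallium flux ratio, averaged over three wells, more than 5 SD below the buffer control mean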;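 also: host cells are CHO cells without KCNK3 induction; ratio is peak minus trough fluorescence over baseline then normalized to buffer controls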
Active calls of the source: *; i = inactive; x = no result given; + = active, no number. Rows were chosen to be rich in hits. Some 3.8% of all compounds tested hit in one or more screens of this group.

SMILES	KCNK3 inh	hERG rescue	KCNQ1 block	Kir21 block	KCNQ1 pot	KCNK9 block	KCNQ1 inh valid	CHO Tl flux	KCNQ2 spec	KCNQ1 KCNE1 spec	KCNK3 confirm	KCNK3 uninduced	others
COc1ccc(C(C(=O)NC2CCCCC2)N(C(=O)c2snc(C(N)=O)c2N)c2ccc(OC)cc2OC)cc1 (stereo not given)	i	-8	i	0.06	i	i	x	x	x	x	x	x
C=CCn1cnc2c(nnn2Cc2ccc(F)cc2)c1=O	i	-4	i	0.31	i	i	x	x	x	x	x	x
O=C1CC2c3ccccc3C1C1C(=O)N(Cc3ccccc3)C(=O)C21 (stereo not given)	i	-13	i	0.42	i	i	x	x	x	x	x	x
COc1ccc(-c2cc(C(=O)N3CCN(C(=O)c4ccco4)CC3)[nH]n2)cc1	i	-2	i	0.15	i	i	x	x	x	x	x	x
CCn1c(=NC(=O)C2COc3ccccc3O2)sc2c(OC)ccc(OC)c21 (stereo not given)	-10*	-15	7*	0.4	i	-6.6*	80*	0.39	82%*	126%*	112*	i
O=C(Nc1cccc(Cl)c1)c1cccc(Oc2ccc([N+](=O)[O-])cc2Cl)c1	i	-14	i	-1.3	i	i	x	x	x	x	x	x	KCNK9 inh conf=i;Kir21 sel=i;KCNK9 uninduced=i
CCCn1c(=O)c(C(=O)NCCc2ccc(OC)c(OC)c2)c(O)c2ccccc21	-11*	-3	9*	-0.6	i	i	80*	0.41	101%*	63%*	107*	0.16*
Cc1c(C)n(C(=O)CN2CCN(c3ccccn3)CC2)c2ccccc12	i	-16	i	0.14	i	i	x	x	x	x	x	x	KCNK9 inh conf=i;Kir21 sel=i;KCNK9 uninduced=i
CN(CC(=O)Nc1ccccc1-c1ccccc1)Cc1ccccc1Cl	-9.6*	-6	8*	0.47	i	-16*	76*	0.38	98%*	122%*	120*	0.13*	KCNK9 inh conf=63%*;Kir21 sel=55%*;KCNK9 uninduced=46%*
Cc1nc(N2CCN(Cc3ccc4c(c3)OCO4)CC2)c2cc(-c3ccccc3)sc2n1	-10*	-19	7*	-1.3	i	i	118*	0.41	111%*	130%*	95*	i	KCNQ1 APC inh=i
COc1cc(N=c2ssnc2Cl)cc(OC)c1	i	-17	i	-3.4	i	i	x	x	x	x	x	x	KCNK9 inh conf=i;Kir21 sel=i;KCNK9 uninduced=i
CCc1cccc(OCC(=O)Nc2ccc(C)c(S(=O)(=O)N3CCCCCC3)c2)c1	i	-6	10*	-0.34	i	i	122*	0.45	116%*	106%*	x	x	KCNQ1 APC inh=i;KCNK9 inh conf=i;Kir21 sel=i;KCNK9 uninduced=33%*
CN(C)CCn1c(=O)n(Cc2ccco2)c(=O)c2c3c(sc21)CCCCC3	i	-20	i	-1.4	i	i	x	x	x	x	x	x	KCNK9 inh conf=i;Kir21 sel=i;KCNK9 uninduced=i
O=C(OCc1ccccn1)c1ccc(COc2ccc3ccccc3c2)o1	-10*	-31	8*	0.05	i	-7*	148*	0.35*	121%*	+	122*	0.15*
Cc1cc(C)cc(NC(=S)NCc2ccc3[nH]c4c(c3c2)CCCC4)c1	i	-16	i	-0.05	i	i	x	x	x	x	x	x	KCNK9 inh conf=i;Kir21 sel=i;KCNK9 uninduced=i
Cc1cccc(-c2cc(C(=O)Nc3cccnc3)c3ccccc3n2)c1	-8.9*	-21	9*	-1.9	i	i	124*	0.37*	136%*	159%*	125*	0.1*
CC(=O)NC(=S)NNC(=O)COc1ccc(Br)cc1	i	x	x	x	x	x	x	x	x	x	x	x
Cc1cc(NCc2ccco2)n2ncnc2n1	i	0	i	-1.2	i	i	x	x	x	x	x	x
CC1Cc2nc(SCC(=O)N3CCN(c4ccccc4)CC3)n(CCc3ccccc3)c(=O)c2S1 (stereo not given)	i	-26	8*	2.3	i	i	70*	0.44	84%*	175%*	x	x	KCNK9 inh conf=i;Kir21 sel=i;KCNK9 uninduced=i
CCc1nnc(NS(=O)(=O)c2ccc(NCc3cc(Cl)cc(Cl)c3O)cc2)s1	i	-20	i	0.34	i	i	x	x	x	x	x	x	KCNK9 inh conf=i;Kir21 sel=i;KCNK9 uninduced=i
O=S(=O)(CCOc1ccccc1)c1nc2ccccc2[nH]1	i	-11	i	0.25	i	i	x	x	x	x	x	x
CCN(c1ccccc1)c1nc(C#N)nc(N(CC)c2ccccc2)n1	-11*	-10	7*	-2.1	i	i	106*	0.37*	112%*	80%*	102*	i	KCNK9 inh conf=i;Kir21 sel=i;KCNK9 uninduced=i
O=C(COc1ccccc1Cl)c1ccc2c(c1)CCCC2	i	-7	6*	1.5	i	i	94*	0.43	92%*	119%*	x	x	KCNQ1 APC inh=i;KCNK9 inh conf=i;Kir21 sel=i;KCNK9 uninduced=37%*
c1csc(CNc2nc(-c3cccs3)nc3ccccc23)c1	-11*	-14	6*	-2.1	i	i	112*	0.38	123%*	168%*	108*	i	KCNQ1 APC inh=i
CCOc1ccc(NC(=O)CN(C)C(=O)C2CCN(C(=O)Nc3ccccc3)CC2)cc1OCC	i	x	x	x	x	x	x	x	x	x	x	x
Cc1cc(OCC(=O)Nc2ccccc2N2CCCC2)ccc1C(C)C	-9*	-13	9*	-0.92	i	i	72*	0.51	82%*	100%*	112*	i
